Test [1] has as its target Kappa-type opioid receptor (Cavia porcellus) (UniProt P41144). Nature of the test: Ke value was obtained from IC50 ratio values when compared with Opioid receptor kappa 1 agonist in Guinea pig Ileum using EK as radioligand. The test is classed as functional, tissue-based. Put shortly:
(§1)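 Antagonism was tested on electrically stimulated guinea pig ileum (morphine, EK, DAMGO, U-50488) and mouse vas deferens (DADLE, DPDPE). Antagonist (usually 100 nM, some at 20 nM) was incubated 15 min before agonist. IC50 ratio is agonist IC50 with antagonist over control IC50 in the same preparation. Ke = [antagonist]/(IC50 ratio − 1). Three or more replicates were run. Selectivity is given as Ke ratios.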

In test [2] the target is Mu-type opioid receptor (Cavia porcellus) (UniProt P97266). Nature of the test: Ke value is obtained from IC50 ratio value when compared with Opioid receptor mu 1 agonist in Guinea pig Ileum using DAMGO as radioligand. The test is classed as functional, tissue-based. Put shortly:
as §1

For test [3], the system named is Delta-type opioid receptor. Briefly: Delta opioid activity on Mouse vas deference using DADLE as standard. Put shortly:
as §1

A short description of test [4]: Mu opioid activity was evaluated on electrically stimulated guinea pig ileum by using morphine(M) as standard. The test is classed as tissue-based. Put shortly: as §1
For test [5], the target named is T1, Opioid receptors; mu & kappa (Homo sapiens) (UniProt P41145+P35372). Briefly: Selectivity ratio between kappa to that of mu opioid receptor. The test is classed as protein assay. Put shortly: as §1
T1 sequence (P35372 whole entry, looked up): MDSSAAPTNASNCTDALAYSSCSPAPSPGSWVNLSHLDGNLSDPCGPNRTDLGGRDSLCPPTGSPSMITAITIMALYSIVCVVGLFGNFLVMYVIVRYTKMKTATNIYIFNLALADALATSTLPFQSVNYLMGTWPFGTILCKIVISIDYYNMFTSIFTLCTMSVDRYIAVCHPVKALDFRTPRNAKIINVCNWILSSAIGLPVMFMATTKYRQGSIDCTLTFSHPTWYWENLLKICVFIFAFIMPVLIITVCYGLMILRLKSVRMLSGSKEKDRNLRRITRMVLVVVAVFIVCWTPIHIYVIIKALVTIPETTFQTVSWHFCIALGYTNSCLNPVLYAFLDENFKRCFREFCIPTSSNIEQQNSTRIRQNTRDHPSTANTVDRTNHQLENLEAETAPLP
T1 sequence (P41145 whole entry, looked up): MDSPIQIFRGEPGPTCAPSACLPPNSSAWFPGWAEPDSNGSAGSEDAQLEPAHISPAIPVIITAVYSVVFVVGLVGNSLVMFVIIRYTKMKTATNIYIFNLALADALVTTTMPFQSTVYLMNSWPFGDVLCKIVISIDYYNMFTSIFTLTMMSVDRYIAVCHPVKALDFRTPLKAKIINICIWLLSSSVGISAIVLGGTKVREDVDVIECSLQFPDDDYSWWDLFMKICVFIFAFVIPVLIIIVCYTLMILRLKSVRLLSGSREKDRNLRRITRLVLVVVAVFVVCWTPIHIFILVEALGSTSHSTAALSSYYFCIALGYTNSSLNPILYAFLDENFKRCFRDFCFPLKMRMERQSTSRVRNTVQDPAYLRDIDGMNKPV
Test [6] in a line: Kappa opioid activity was evaluated on electrically stimulated guinea pig ileum by using ethylketazocine (EK) as standard. The test is classed as tissue-based. Put shortly: as §1
In test [7] the target is T2, Opioid receptors; mu & delta (Homo sapiens) (UniProt P41143+P35372). Nature of the test: Selectivity ratio between delta to that of mu opioid receptor. The test is classed as protein assay. Put shortly: as §1
T2 sequence (P35372 whole entry, looked up): as the sequence (P35372 whole entry, looked up) above
T2 sequence (P41143 whole entry, looked up): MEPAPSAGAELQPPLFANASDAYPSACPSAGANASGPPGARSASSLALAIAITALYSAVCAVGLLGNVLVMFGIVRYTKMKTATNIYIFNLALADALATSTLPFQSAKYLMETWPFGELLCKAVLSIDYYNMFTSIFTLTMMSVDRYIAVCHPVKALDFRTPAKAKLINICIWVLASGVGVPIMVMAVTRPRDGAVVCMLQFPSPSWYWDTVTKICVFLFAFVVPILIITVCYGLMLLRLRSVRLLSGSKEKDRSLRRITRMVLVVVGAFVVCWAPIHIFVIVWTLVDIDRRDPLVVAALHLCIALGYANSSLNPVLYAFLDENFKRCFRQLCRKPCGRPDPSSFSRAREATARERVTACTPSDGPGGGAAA
Test [8] addresses Delta-type opioid receptor (Mus musculus) (UniProt P32300). Briefly: Ke value is obtained from IC50 ratio values when compared with delta opioid agonists in MVD preparations using DADLE as radioligand. The test is classed as functional. Put shortly: as §1
Test [9] concerns the target T3, Mu-type opioid receptor (Cavia porcellus, UniProt P97266). Briefly: Opioid receptor mu 1 antagonistic activity in guinea pig ileum. The test is classed as functional, tissue-based. Put shortly: as §1
The nature of test [10]: Selectivity ratio between morphine and ethylketazocine potencies in GPI and MVD preparations. Put shortly:
as §1

Test [11] can be described thus: Selectivity ratio between DADLE and ethylketazocine potencies in GPI and MVD preparations. Put shortly:
as §1

Test [12] has as its target T4, Kappa-type opioid receptor (Cavia porcellus, UniProt P41144). Nature of the test: Binding affinity against Opioid receptor kappa 1 in Guinea pig brain membranes. The test is classed as cell membranes, Membrane. Put shortly:
(§2)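 Competition binding against radioligands in guinea pig brain membranes. μ sites used [3H]DAMGO. κ sites used [3H]EK with 1 μM DAMGO, and δ sites used [3H]DADLE with 1 μM DAMGO. Ki is the geometric mean of three replicates. Selectivity is given as δ/μ and κ/μ Ki ratios.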

For test [13], the target named is T1, Opioid receptors; mu & kappa (Homo sapiens). Nature of the test: Selectivity ratio between kappa and mu opioid receptor from guinea pig brain membrane. Put shortly:
as §2

Test [14] addresses T2, Opioid receptors; mu & delta (Homo sapiens). Nature of the test: Selectivity ratio between delta and mu opioid receptor from guinea pig brain membrane. Put shortly:
as §2

In test [15] the target is Delta-type opioid receptor (Mus musculus) (UniProt P32300). Briefly: Ke value was obtained from IC50 ratio value when compared with delta opioid agonist in MVD preparations using DADLE as radioligand. The test is classed as functional. Put shortly: as §1
Chain of Delta-type opioid receptor (Mus musculus) (P32300 whole entry): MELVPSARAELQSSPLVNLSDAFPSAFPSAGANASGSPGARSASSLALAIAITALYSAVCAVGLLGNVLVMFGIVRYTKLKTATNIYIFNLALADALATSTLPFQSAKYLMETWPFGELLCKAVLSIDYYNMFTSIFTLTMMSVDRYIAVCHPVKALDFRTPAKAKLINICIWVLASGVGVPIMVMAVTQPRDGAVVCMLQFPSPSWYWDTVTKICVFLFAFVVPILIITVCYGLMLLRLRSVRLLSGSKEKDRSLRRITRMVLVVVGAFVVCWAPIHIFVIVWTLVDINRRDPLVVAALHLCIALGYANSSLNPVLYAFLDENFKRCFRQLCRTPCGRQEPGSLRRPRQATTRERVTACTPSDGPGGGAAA
The target of test [16] is Kappa-type opioid receptor (Homo sapiens) (UniProt P41145). Briefly: Selectivity ratio between Ke value to that of DAMGO (using U-50488 as agonist; k agonist/DAMGO). The test is classed as functional. Put shortly:
(§3)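 Ke values came from IC50 ratios (n ≥ 3) in GPI and MVD, with antagonist preincubated 15 min. Ke = [antagonist]/(IC50 ratio − 1). The reported ratio is Ke against a κ agonist (EK, U-50488) or δ agonist (DADLE, DPDPE) divided by Ke against DAMGO.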

Test [17] deals with Delta-type opioid receptor (Homo sapiens) (UniProt P41143). Nature of the test: Selectivity ratio between Ke value to that of DAMGO (using DADLE as agonist; delta agonist/DAMGO). The test is classed as functional. Put shortly:
as §3

In test [18] the target is T4, Kappa-type opioid receptor. Nature of the test: Binding affinity against Kappa Opioid receptor in Guinea pig brain membranes. The test is classed as cell membranes, Membrane. Put shortly: as §2
Test [19] addresses Mu-type opioid receptor (Cavia porcellus) (UniProt P97266). Nature of the test: Ke value was obtained from IC50 ratio value when compared with Opioid receptor mu 1 agonist in Guinea pig Ileum using DAMGO as radioligand. The test is classed as functional, tissue-based. Put shortly: as §1
The target in test [20] is Delta-type opioid receptor (Homo sapiens) (UniProt P41143). Nature of the test: Ke value was obtained from IC50 ratio value when compared with delta opioid agonist in […] using DPDPE as radioligand. The test is classed as functional, tissue-based. Conditions: target entry is the homologue from another species.
Chain of Delta-type opioid receptor (Homo sapiens) (P41143 whole entry): as the sequence (P41143 whole entry, looked up) above
The target is the same in test [21]. Nature of the test: Selectivity ratio between Ke value to that of DAMGO (using DPDPE as agonist; delta agonist/DAMGO). The test is classed as functional. Put shortly: as §3
Test [22] concerns Mus musculus. Nature of the test: Antagonistic activity after […] with a peak time of 30 mins in mice (using DPDPE as agonist, delta selective). The test is classed as functional. Put shortly: (§4)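 Tail-flick test in Swiss Webster mice. The antagonist was given sc at 6.2 μmol/kg, timed so its 30 min peak fell at the centre of the observation period. Morphine and U-50488 were given sc (μmol/kg) and DPDPE icv (nmol/mouse). Agonist ED50 was found in control and treated mice and expressed as the treated/control ED50 ratio.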

The target in test [23] is Kappa-type opioid receptor (Cavia porcellus) (UniProt P41144). Nature of the test: Ke value was obtained from IC50 ratio value when compared with kappa opioid agonist in Guinea pig Ileum using EK as radioligand. The test is classed as functional, tissue-based. Put shortly:
as §1

Test [24] is described as follows: Ratio of antagonistic activity of treated/control; antinociceptive effect of DPDPE opioid agonist in Mice. The test is classed as functional. Put shortly: as §4
Test [25] has as its system Mus musculus. Nature of the test: Antagonistic activity after subcutaneous administration (6.2 umol/kg) with a peak time of 30 mins in mice (using morphine as agonist, mu selective). The test is classed as functional. The conditions noted are these: sc, 0.5 h. Put shortly: as §4
Test [26] has as its target Kappa-type opioid receptor (Homo sapiens) (UniProt P41145). Nature of the test: Selectivity ratio between Ke value to that of DAMGO (using EK as agonist; k agonist/DAMGO). The test is classed as functional. Put shortly: as §3
Test [27] concerns Mus musculus. Nature of the test: Antagonistic activity after subcutaneous administration (6.2 umol/kg) with a peak time of 30 mins in mice (using U-50488 as agonist, kappa selective). The test is classed as functional. Conditions: sc, 0.5 h. Put shortly:
as §4

The target of test [28] is Kappa-type opioid receptor (Cavia porcellus) (UniProt P41144). Nature of the test: Ke value was obtained from IC50 ratio value when compared with Opioid receptor kappa 1 agonist in Guinea pig Ileum using U-50488 as radioligand. The test is classed as functional, tissue-based. Put shortly:
as §1

Test [29] can be described thus: Ratio of antagonistic activity of treated/control; antinociceptive effect of U-50488 opioid agonist in Mice. The test is classed as functional. Put shortly: as §4
Test [30] deals with T3, Mu-type opioid receptor. Briefly: Binding affinity against Opioid receptor mu 1 in Guinea pig brain membranes. The test is classed as cell membranes, Membrane. Put shortly: as §2
Test [31] in a line: Ratio of antagonistic activity treated/control in Mice; antinociceptive effect of morphine opioid agonist in Mice. The test is classed as functional. Put shortly:
as §4

Chain of Mu-type opioid receptor (Cavia porcellus) (P97266 whole entry): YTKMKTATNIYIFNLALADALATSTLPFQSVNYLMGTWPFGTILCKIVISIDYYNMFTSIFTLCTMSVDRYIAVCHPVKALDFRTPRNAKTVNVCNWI
T3 sequence (P97266 whole entry): as above
Chain of Kappa-type opioid receptor (Cavia porcellus) (P41144 whole entry): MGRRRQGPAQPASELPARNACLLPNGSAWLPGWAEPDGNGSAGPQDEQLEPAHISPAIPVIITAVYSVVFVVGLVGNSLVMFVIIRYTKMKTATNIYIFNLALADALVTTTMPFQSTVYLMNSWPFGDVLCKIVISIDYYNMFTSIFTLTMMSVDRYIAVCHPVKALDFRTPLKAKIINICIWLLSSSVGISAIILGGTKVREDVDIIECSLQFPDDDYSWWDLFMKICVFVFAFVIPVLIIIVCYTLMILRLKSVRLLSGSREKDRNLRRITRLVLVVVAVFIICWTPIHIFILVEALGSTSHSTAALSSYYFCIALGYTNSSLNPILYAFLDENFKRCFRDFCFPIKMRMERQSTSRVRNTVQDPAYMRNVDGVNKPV
Chain of Kappa-type opioid receptor (Homo sapiens) (P41145 whole entry): as the sequence (P41145 whole entry, looked up) above
T4 sequence (P41144 whole entry): as the sequence (P41144 whole entry) above

`NC(=O)[C@]1(N)CC[C@@]2(O)[C@H]3Cc4ccc(O)c5c4C2(CCN3CC2CC2)[C@H]1O5`: the Ke in test [1] came out at 44 nM; in [2], 9.8 nM. The IC50 ratio came out at 0.89 in test [3], 11.2 in [4] and 3.3 in test [6]. Moreover, the Ke ratio in test [5] was 4.5.

For `N[C@]1(C(=O)O)CC[C@@]2(O)[C@H]3Cc4ccc(O)c5c4C2(CCN3CC2CC2)[C@H]1O5`, the Ke was 19 nM in [1], 139 nM in test [8] and 0.65 nM in test [2]. Besides, the figures for the Ke selectivity ratio in test [7] and in [5] were 214 and 30, respectively. The figures for the IC50 ratio in [3], in test [4] and in test [6] were 1.7, 154 and 6.2, respectively.

For the compound `O=C1NC(=O)[C@@]2(CC[C@@]3(O)[C@H]4Cc5ccc(O)c6c5[C@@]3(CCN4CC3CC3)[C@H]2O6)N1`, the IC50 against Mu-type opioid receptor [9] was found to be 71 nM.

`CC(=O)NC1=NC([C@]2(NC(C)=O)CC[C@@]3(O)[C@H]4Cc5ccc(O)c6c5C3(CCN4CC3CC3)[C@H]2O6)=N[C@]12CC[C@@]1(O)[C@H]3Cc4ccc(O)c5c4C1(CCN3CC1CC1)[C@H]2O5`: the figures for the Ke in test [1] and in [2] were 44 nM and 1.9 nM, respectively. Further, in [10], the Ke ratio turned out to be 23. For the same compound, the values for the IC50 ratio in test [3], in [4] and in test [6] were 1.4, 11.7 and 3.3, respectively.

With `N#C[C@@]1(N)CC[C@@]2(O)[C@H]3Cc4ccc(O)c5c4C2(CCN3CC2CC2)[C@H]1O5`, the Ke in [1] was 6 nM; in test [8], 67 nM; in [2] it was 1.3 nM. Further, the Ke ratio in test [10] was 4.7; in test [11], 52. Moreover, the IC50 ratio in [3] amounted to 2.5; in test [4], 79; in [6], 17.5.

Compound `N=C(N)[C@]1(N)CC[C@@]2(O)[C@H]3Cc4ccc(O)c5c4[C@@]2(CCN3CC2CC2)[C@H]1O5` came in with an IC50 at Mu-type opioid receptor [9] of 18 nM.

`N[C@@]1(C2=NC(=O)[C@@]3(CC[C@@]4(O)[C@H]5Cc6ccc(O)c7c6C4(CCN5CC4CC4)[C@H]3O7)N2)CC[C@@]2(O)[C@H]3Cc4ccc(O)c5c4C2(CCN3CC2CC2)[C@H]1O5` registered a Ki in test [12] of 5.8 nM. In addition, the Ke in [2] worked out at 0.46 nM. For the same compound, the Ke ratio was 5 in [13] and 151 in test [14]. Also, the IC50 ratio was 0.87 in [3], 11.8 in test [4] and 1.1 in test [6].

As to `NC1=NC([C@]2(N)CC[C@@]3(O)[C@H]4Cc5ccc(O)c6c5C3(CCN4CC3CC3)[C@H]2O6)=N[C@]12CC[C@@]1(O)[C@H]3Cc4ccc(O)c5c4C1(CCN3CC1CC1)[C@H]2O5`, the Ke in test [15] amounted to 57 nM; in test [19], 0.07 nM; in [20] it was 66 nM; in test [23], 12 nM; in test [28], 4.7 nM. In addition, the Ke ratio in [16] was determined as 67; in [17], 814; in test [7] it was 184; in test [21], 943; in [13], 90; in test [26], 171. Moreover, the Ke ratio in [5] stood at 40; in [14], 187. Moreover, the Ki in test [18] is 88 nM; at Mu-type opioid receptor [30], 0.98 nM. Also, the ED50 was found to be 16 nM mouse-1 in the test on Mus musculus [22], 68.7 µmol/kg in the test with Mus musculus [25] and 25.6 µmol/kg in the test with Mus musculus [27]. Further, the ED50 ratio is given as 0.66 in test [24], 0.72 in [29] and 4 in [31]. Moreover, the IC50 ratio stood at 2.8 in [3], 65 in test [4] and 9.1 in [6].

As to `N[C@@]1(C(=O)O)CC[C@@]2(O)[C@H]3Cc4ccc(O)c5c4C2(CCN3CC2CC2)[C@H]1O5`, the figures for the Ke in test [1] and in test [2] were 10 nM and 27 nM, respectively. The IC50 ratio in [3] worked out at 1.1; in test [4], 4.8; in test [6] it was 1.9.

For the origin of these results see ChEMBL document CHEMBL1129563, “Opioid antagonist activity of naltrexone-derived bivalent ligands: importance of a properly oriented molecular scaffold to guide "address" recognition at kappa opioid receptors” (J Med Chem, 1996).
